ChEMBL document CHEMBL3243948, “Vitamin B6 antagonists obtained by replacing or modifying the 2-methyl group” (J Med Chem, 1977)
The source made the active and inactive calls. No cut-off for these calls is given here.

Key:
TA3 [1] = test: Growth inhibition of mouse TA3 cells in presence of 10^-7 M pyridoxal; type: functional
Procedure, shortened: (§1)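 Mouse mammary adenocarcinoma TA3 cells cultured in Eagle's medium with minimal pyridoxal (1 X 10^-7 M) to sustain growth. Compounds were scored for inhibition of growth.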

TA3 [2] = test: Growth inhibition of mouse TA3 cells at 1 X 10^-4 M in presence of 10^-7 M pyridoxal; type: functional, cell-based
TA3 [3] = test: Growth inhibition of mouse TA3 cells in presence of 10^-7 M pyridoxal relative to control; type: functional; procedure, shortened: as §1
TA3 [4] = test: Growth inhibition of mouse TA3 cells in presence of 10^-5 M pyridoxal; type: functional
Procedure, shortened: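 TA3 mouse mammary adenocarcinoma cells grown in complete Eagle's medium, which holds a higher pyridoxal level than the minimal medium. Compounds were tested for growth inhibition.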

Pyridoxal kinase = target: T1, Pyridoxal kinase (Homo sapiens, UniProt O00764); test: Competitive inhibition of pyridoxal phosphokinase (unknown origin)
T1 sequence (O00764 whole entry): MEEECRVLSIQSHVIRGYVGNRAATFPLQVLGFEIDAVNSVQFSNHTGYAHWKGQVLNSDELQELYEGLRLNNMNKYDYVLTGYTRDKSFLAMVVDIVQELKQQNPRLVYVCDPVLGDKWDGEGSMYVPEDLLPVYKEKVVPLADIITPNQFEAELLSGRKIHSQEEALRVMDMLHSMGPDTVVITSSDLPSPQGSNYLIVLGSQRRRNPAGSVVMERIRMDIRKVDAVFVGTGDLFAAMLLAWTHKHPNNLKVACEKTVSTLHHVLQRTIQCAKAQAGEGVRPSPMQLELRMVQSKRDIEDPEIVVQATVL
Procedure, shortened: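 Inhibitor tested against pyridoxal phosphokinase-catalysed phosphorylation of pyridoxal (substrate). Ki derived from competitive kinetics.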

[5] = Mus musculus, TA3, read-out: ID50 (the source's name)

SMILES | ID50 (TA3 [1]) | growth inhibition (GI) (TA3 [2]) | other results
O=Cc1ncc(CO)c(CO)c1O | 1.7 ×10⁻⁴ M | – | –
COc1c(C)ncc(CO)c1CO | – | inactive | –
COc1cncc(CO)c1CO | – | inactive | –
OCc1cnc(F)c(O)c1CO | >1 ×10⁻⁴ M | – | –
O=C(SCc1ncc(CO)c(CO)c1OCc1ccccc1)c1ccccc1 | 3 ×10⁻⁵ M | – | –
NCc1ncc(CO)c(CO)c1O | 1 ×10⁻⁵ M | – | growth inhibition (GI) (TA3 [3]): 25%
OCc1cnc(/C=N/N=C/c2ncc(CO)c(CO)c2O)c(O)c1CO | 1.6 ×10⁻⁵ M | – | ID50 (TA3 [4]): 1.1 ×10⁻⁵ M
C=Cc1ncc(CO)c(CO)c1O | – | – | IC50 (TA3 [4]; [5]): 9.4 µM; IC50 (TA3 [1]; [5]): 9.4 µM
NC(=O)c1ncc(CO)c(CO)c1O | 1 ×10⁻⁴ M | – | growth inhibition (GI) (TA3 [3]): 40%
CC1(C)OCc2cnc(CCl)c(OCc3ccccc3)c2CO1.Cl | 12 ×10⁻⁵ M | – | –
OCc1cnc(Cl)c(O)c1CO | 4.5 ×10⁻⁵ M | – | Ki (Pyridoxal kinase): 24 µM; growth inhibition (GI) (TA3 [4]): inactive
CCOC(=O)c1cncc(OC)c1C(=O)OCC | – | inactive | –
Cn1c(=O)oc2c(CO)c(CO)cnc21 | >1 ×10⁻⁴ M | – | –
COc1cncc(C(=O)O)c1C(=O)O | – | inactive | –
Br.COC(=O)N(C)c1ncc(CO)c(CO)c1OCc1ccccc1 | 1.6 ×10⁻⁴ M | – | –
COc1c(C(=O)O)ncc(C(=O)O)c1C(=O)O | – | inactive | –
CNc1ncc(CO)c(CO)c1O.Cl | 1 ×10⁻⁴ M | – | growth inhibition (GI) (TA3 [3]): 15%
C#Cc1ncc(CO)c(CO)c1O | – | – | Ki (Pyridoxal kinase): 105 µM
COC(=O)c1cncc(OC)c1C(=O)OC | – | inactive | –
Cl.Nc1ncc(CO)c(CO)c1O | 1.25 ×10⁻⁵ M | – | growth inhibition (GI) (TA3 [4]): inactive
COc1cncc2c1C(=O)OC2=O | – | inactive | –
O=C(O)c1ncc(CO)c(CO)c1O | >1 ×10⁻⁴ M | – | –
N/N=C/c1ncc(CO)c(CO)c1O | 2.3 ×10⁻⁴ M | – | –
